Source: ChEMBL document CHEMBL1921722, “In vitro and in vivo evaluation of select kahalalide F analogs with antitumor and antifungal activities” (Bioorg Med Chem, 2011)

Tests used:
Type in all cases: functional
[1] = test system: UACC-257; test: Cytotoxicity against human UACC257 cells by sulforhodamine B assay
Method in brief: (§1)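 NCI Developmental Therapeutics Program 60-cell-line human tumor panel screen, run at NCI. A single-concentration pre-screen was followed by a five-concentration dose-response in 10-fold steps. GI50 is the concentration that reduces growth of treated cells to half that of untreated control cells. TGI is the concentration that completely halts growth.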

[2] = test system: MCF7; test: Cytotoxicity against human MCF7 cells assessed as cell growth at 800 nM by sulforhodamine B assay relative to control; details: read-out: Activity
[3] = test system: SF-295; test: Cytotoxicity against human SF295 cells assessed as cell growth at 80 nM by sulforhodamine B assay relative to control; details: read-out: Activity
[4] = test system: HOP-92; test: Cytotoxicity against human HOP92 cells assessed as cell growth at 800 nM by sulforhodamine B assay relative to control; details: read-out: Activity
[5] = test system: MDA-MB-231; test: Cytotoxicity against human MDA-MB-231 cells assessed as cell growth at 800 nM by sulforhodamine B assay relative to control; details: read-out: Activity
[6] = test system: SK-MEL-2; test: Cytotoxicity against human SK-MEL-2 cells assessed as cell growth at 80 uM by sulforhodamine B assay relative to control; details: read-out: Activity
[7] = test system: SNB-19; test: Cytotoxicity against human SNB19 cells assessed as cell growth at 80 uM by sulforhodamine B assay relative to control; details: read-out: Activity
[8] = test system: EKVX; test: Cytotoxicity against human EKVX cells assessed as cell growth at 80 uM by sulforhodamine B assay relative to control; details: read-out: Activity
[9] = test system: OVCAR-5; test: Cytotoxicity against human OVCAR5 cells assessed as cell growth at 8 uM by sulforhodamine B assay relative to control; details: read-out: Activity
[10] = test system: OVCAR-5; test: Cytotoxicity against human OVCAR5 cells assessed as cell growth at 80 uM by sulforhodamine B assay relative to control; details: read-out: Activity
[11] = test system: SNB-75; test: Cytotoxicity against human SNB75 cells assessed as cell growth at 800 nM by sulforhodamine B assay relative to control; details: read-out: Activity
[12] = test system: OVCAR-3; test: Cytotoxicity against human OVCAR3 cells assessed as cell growth at 8 uM by sulforhodamine B assay relative to control; details: read-out: Activity
[13] = test system: NCI-H522; test: Cytotoxicity against human NCI-H522 cells assessed as cell growth at 8 uM by sulforhodamine B assay relative to control; details: read-out: Activity
[14] = test system: U-251; test: Cytotoxicity against human U251 cells assessed as cell growth at 80 uM by sulforhodamine B assay relative to control; details: read-out: Activity
[15] = test system: A498; test: Cytotoxicity against human A498 cells assessed as cell growth at 800 nM by sulforhodamine B assay relative to control; details: read-out: Activity
Method in brief: (§2)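 Run at NCI in the DTP 60-cell-line human tumor panel by standard procedure. Compounds were first screened at a single concentration, then tested at five tenfold-spaced concentrations. GI50 is the concentration reducing treated-cell growth to half that of untreated controls; TGI is the concentration completely halting growth.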

[16] = test system: DU-145; test: Cytotoxicity against human DU145 cells assessed as cell growth at 8 nM by sulforhodamine B assay relative to control; details: read-out: Activity; method in brief: as §2
[17] = test system: NCI-H322M; test: Cytotoxicity against human NCI-H322M cells assessed as cell growth at 8 nM by sulforhodamine B assay relative to control; details: read-out: Activity
[18] = test system: NCI-H522; test: Cytotoxicity against human NCI-H522 cells by sulforhodamine B assay; details: for TGI: read-out: pTGI (converted); method in brief: as §1
[19] = test system: SF-539; test: Cytotoxicity against human SF539 cells assessed as cell growth at 800 nM by sulforhodamine B assay relative to control; details: read-out: Activity
[20] = test system: A549; test: Cytotoxicity against human A549 cells assessed as cell growth at 80 nM by sulforhodamine B assay relative to control; details: read-out: Activity; method in brief: as §2
[21] = test system: T47D; test: Cytotoxicity against human T47D cells assessed as cell growth at 8 nM by sulforhodamine B assay relative to control; details: read-out: Activity
[22] = test system: LOX IMVI; test: Cytotoxicity against human LOXIMVI cells assessed as cell growth at 80 uM by sulforhodamine B assay relative to control; details: read-out: Activity
[23] = test system: RXF 393; test: Cytotoxicity against human RXF393 cells by sulforhodamine B assay; details: for TGI: read-out: pTGI (converted); method in brief: as §1
[24] = test system: DU-145; test: Cytotoxicity against human DU145 cells assessed as cell growth at 8 uM by sulforhodamine B assay relative to control; details: read-out: Activity; method in brief: as §2
[25] = test system: OVCAR-4; test: Cytotoxicity against human OVCAR4 cells assessed as cell growth at 8 uM by sulforhodamine B assay relative to control; details: read-out: Activity
[26] = test system: HL-60(TB); test: Cytotoxicity against human HL-60(TB) cells assessed as cell growth at 8 uM by sulforhodamine B assay relative to control; details: read-out: Activity
[27] = test system: SK-MEL-28; test: Cytotoxicity against human SK-MEL-28 cells assessed as cell growth at 80 nM by sulforhodamine B assay relative to control; details: read-out: Activity
[28] = test system: A549; test: Cytotoxicity against human A549 cells assessed as cell growth at 80 uM by sulforhodamine B assay relative to control; details: read-out: Activity; method in brief: as §2
[29] = test system: A498; test: Cytotoxicity against human A498 cells by sulforhodamine B assay; details: for TGI: read-out: pTGI (converted); method in brief: as §2
[30] = test system: HCT-116; test: Cytotoxicity against human HCT116 cells assessed as cell growth at 8 nM by sulforhodamine B assay relative to control; details: read-out: Activity
[31] = test system: COLO 205; test: Cytotoxicity against human COLO205 cells assessed as cell growth at 800 nM by sulforhodamine B assay relative to control; details: read-out: Activity; method in brief: as §2
[32] = test system: HT-29; test: Cytotoxicity against human HT-29 cells by sulforhodamine B assay
Method in brief: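 Run by the NCI Developmental Therapeutics Program on its 60-line human tumour cell panel using the standard procedure. Compounds went through a single-concentration prescreen first, and those active by NCI criteria went on to a five-concentration growth-inhibition test. GI50 is the concentration that cuts growth of treated cells to half that of untreated control cells.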

[33] = test system: SW-620; test: Cytotoxicity against human SW620 cells assessed as cell growth at 8 uM by sulforhodamine B assay relative to control; details: read-out: Activity
[34] = test system: SF-268; test: Cytotoxicity against human SF268 cells assessed as cell growth at 8 uM by sulforhodamine B assay relative to control; details: read-out: Activity
[35] = test system: SK-MEL-28; test: Cytotoxicity against human SK-MEL-28 cells assessed as cell growth at 8 nM by sulforhodamine B assay relative to control; details: read-out: Activity
[36] = test system: UACC-257; test: Cytotoxicity against human UACC257 cells assessed as cell growth at 8 uM by sulforhodamine B assay relative to control; details: read-out: Activity
[37] = test system: UACC-62; test: Cytotoxicity against human UACC62 cells assessed as cell growth at 80 nM by sulforhodamine B assay relative to control; details: read-out: Activity
[38] = test system: SNB-75; test: Cytotoxicity against human SNB75 cells assessed as cell growth at 8 uM by sulforhodamine B assay relative to control; details: read-out: Activity

C/C=C1\NC(=O)[C@H](Cc2ccccc2)NC(=O)[C@@H](C(C)C)NC(=O)[C@@H]([C@@H](C)CC)NC(=O)[C@H](NC(=O)[C@H](NC(=O)[C@H](CCCNCc2ccc(F)c(C)c2)NC(=O)[C@H]2CCCN2C(=O)[C@H](NC(=O)[C@@H](NC(=O)[C@@H](NC(=O)[C@H](NC(=O)CCCC(C)C)C(C)C)[C@@H](C)O)C(C)C)C(C)C)[C@@H](C)CC)[C@@H](C)OC(=O)[C@H](C(C)C)NC1=O
LC50 [1]: 5.13 µM
GI50 ([1]; read-out: GI50): 1280 nM
TGI ([1]; read-out: TGI): 2550 nM
GI50 ([1]; read-out: pGI50 (converted)): 1290 nM
TGI ([1]; read-out: pTGI (converted)): 2570 nM
growth at 0.8 µM [2]: 80%
growth at 0.08 µM [3]: 85%
growth at 0.8 µM [4]: 92%
growth at 0.8 µM [5]: 91%
growth at 80 µM [6]: -21%
growth at 80 µM [7]: -66%
growth at 80 µM [8]: -59%
growth at 8 µM [9]: -95%
growth at 80 µM [10]: -98%
growth at 0.8 µM [11]: 21%
growth at 8 µM [12]: -94%
growth at 8 µM [13]: 3%
growth at 80 µM [14]: -89%
growth at 0.8 µM [15]: 96%
growth at 0.008 µM [16]: 99%
growth at 0.008 µM [17]: 105%
GI50 [18]: 2.57 µM
LC50 [18]: > 75.9 µM
TGI [18]: 35.5 µM
growth at 0.8 µM [19]: 93%
growth at 0.08 µM [20]: 98%
growth at 0.008 µM [21]: 104%
growth at 80 µM [22]: -92%
GI50 [23]: 1350 nM
LC50 [23]: 6.31 µM
TGI [23]: 2.95 µM
growth at 8 µM [24]: -100%
growth at 8 µM [25]: -65%
growth at 8 µM [26]: -65%
growth at 0.08 µM [27]: 105%
growth at 80 µM [28]: 1%
GI50 [29]: 1320 nM
LC50 [29]: 4.47 µM
TGI [29]: 2450 nM
growth at 0.008 µM [30]: 98%
growth at 0.8 µM [31]: -66%
GI50 ([32]; read-out: GI50): 164 nM
GI50 ([32]; read-out: pGI50 (converted)): 162 nM
growth at 8 µM [33]: -100%
growth at 8 µM [34]: -63%
growth at 0.008 µM [35]: 97%
growth at 8 µM [36]: -78%
growth at 0.08 µM [37]: 104%
growth at 8 µM [38]: -73%

C/C=C1\NC(=O)[C@H](Cc2ccccc2)NC(=O)[C@@H](C(C)C)NC(=O)[C@@H]([C@@H](C)CC)NC(=O)[C@H](NC(=O)[C@H](NC(=O)[C@H](CCCNCc2ccc(N3CCOCC3)cc2)NC(=O)[C@H]2CCCN2C(=O)[C@H](NC(=O)[C@@H](NC(=O)[C@@H](NC(=O)[C@H](NC(=O)CCCC(C)C)C(C)C)[C@@H](C)O)C(C)C)C(C)C)[C@@H](C)CC)[C@@H](C)OC(=O)[C@H](C(C)C)NC1=O
GI50 ([1]; read-out: GI50): 1340 nM
TGI ([1]; read-out: TGI): 2650 nM
GI50 ([1]; read-out: pGI50 (converted)): 1350 nM
TGI ([1]; read-out: pTGI (converted)): 2630 nM
growth at 0.8 µM [2]: 91%
growth at 0.08 µM [3]: 99%
growth at 0.8 µM [4]: 79%
growth at 0.8 µM [5]: 86%
growth at 80 µM [6]: -32%
growth at 80 µM [7]: -5%
growth at 80 µM [8]: -46%
growth at 8 µM [9]: -74%
growth at 80 µM [10]: -47%
growth at 0.8 µM [11]: 54%
growth at 8 µM [12]: -72%
growth at 8 µM [13]: 40%
growth at 80 µM [14]: -61%
growth at 0.8 µM [15]: 100%
growth at 0.008 µM [16]: 99%
growth at 0.008 µM [17]: 109%
GI50 [18]: 5.01 µM
LC50 [18]: > 75.9 µM
TGI [18]: 33.1 µM
growth at 0.8 µM [19]: 93%
growth at 0.08 µM [20]: 102%
growth at 0.008 µM [21]: 101%
growth at 80 µM [22]: -59%
GI50 [23]: 1580 nM
LC50 [23]: > 75.9 µM
TGI [23]: 3.55 µM
growth at 8 µM [24]: -96%
growth at 8 µM [25]: -59%
growth at 8 µM [26]: -17%
growth at 0.08 µM [27]: 99%
growth at 80 µM [28]: 4%
GI50 [29]: 1580 nM
LC50 [29]: 7.41 µM
TGI [29]: 3470 nM
growth at 0.008 µM [30]: 102%
growth at 0.8 µM [31]: -52%
GI50 ([32]; read-out: GI50): 224 nM
GI50 ([32]; read-out: pGI50 (converted)): 224 nM
growth at 8 µM [33]: -98%
growth at 8 µM [34]: -52%
growth at 0.008 µM [35]: 87%
growth at 8 µM [36]: -76%
growth at 0.08 µM [37]: 103%
growth at 8 µM [38]: -80%
